Data published in ChEMBL document CHEMBL1124429, “Heterocyclic analogues of benzamide antiarrhythmic agents” (J Med Chem, 1989).
Values joined by “and” are separate entries in the source; they are usually repeats but may differ in a detail not shown here. Equal values may be shown once.

Columns and labels:
Cavia porcellus [1] = species: Cavia porcellus; assay: Concentration of compound which gives a 20% decrease in contractile force was tested on papillary muscle of guinea pig, activity was expressed as EC-20; NR is not reached..; format: functional; conditions: Muscle tissue
Outline: (§1)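 Contractile force measured in an isolated cardiac muscle preparation. Value is the concentration giving a 20% decrease in force of contraction. NR marks that this decrease was not reached. Values come from individual experiments; for N ≥ 3, the mean is given with the range.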

Canis familiaris [2] = species: Canis familiaris; assay: Maximum percent change in repolarization at 0.1 uM concentration on Canine Purkinje fibers.; format: functional, Canis lupus familiaris, Purkinje fiber
Outline: (§2)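 Isolated canine Purkinje fibers were superfused with physiological saline gassed with 95% O2/5% CO2 (pH 7.35–7.40) at 36 ± 0.5 °C. Paced at 1.0 Hz with 2-ms pulses at twice diastolic threshold. After up to 1 h stabilization, compounds were tested over 10^-8 to 10^-3 M, 30 min per concentration, one compound per fiber, with vehicle controls. Intracellular microelectrodes (3 M KCl) recorded Vmax and APD95; maximum percent change from control is reported with its concentration.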

Canis familiaris [3] = species: Canis familiaris; assay: Percent change from control in conduction time (CT) at 10 uM concentration tested on Canine ventricular muscle fibre.; M is minimal(<10% change in CT); format: functional; conditions: Canis lupus familiaris, Muscle tissue
Outline: (§3)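 Canine right ventricular papillary muscle strips were superfused at 36 ± 0.5 °C with saline gassed with 95% O2/5% CO2. Diastolic threshold was found with 2-ms stimuli at 4000 ms cycle length, then pacing at 4× threshold for 60 min equilibration. FRP was measured at 1000 ms cycle length by S1-S2 premature stimulus after every tenth S1. Conduction time came from a bipolar electrogram. Various compound concentrations were tested, one compound per strip, with vehicle controls. Percent change from control was taken at 10 µM, or the maximum change with its concentration; for N ≥ 3, mean with range.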

Canis familiaris [4] = species: Canis familiaris; assay: Percent change from control in the functional refractory period (FRP) at 10 uM conc. on Canine ventricular muscle fibre.; set-up: species or system Canis lupus familiaris, Muscle tissue; outline: as §3
Canis familiaris [5] = species: Canis familiaris; assay: Maximum percent change in conduction time (CT) at 100 uM concentration tested on Canine ventricular muscle fibre; format: functional, Canis lupus familiaris, Muscle tissue; outline: as §3
Canis familiaris [6] = species: Canis familiaris; assay: Maximum percent change in repolarization at 30 uM concentration on Canine Purkinje fibers.; format: functional, Canis lupus familiaris, Purkinje fiber; outline: as §2
Canis familiaris [7] = species: Canis familiaris; assay: Maximum Percent change from control in the rate of rise of phase 0 of the action potential at 30 uM concentration on Canine Purkinje fibers.; set-up: species or system Canis lupus familiaris, Purkinje fiber; conditions: dog, in vitro; outline: as §2
Canis familiaris [8] = species: Canis familiaris; assay: Maximum Percent change from control in the rate of rise of phase 0 of the action potential at 100 uM concentration on Canine Purkinje fibers.; format: Canis lupus familiaris, Purkinje fiber; conditions: dog, in vitro; outline: as §2
Canis familiaris [9] = species: Canis familiaris; assay: Maximum percent change in repolarization at 1 uM concentration on Canine Purkinje fibers.; format: functional, Canis lupus familiaris, Purkinje fiber; outline: as §2
Canis familiaris [10] = species: Canis familiaris; assay: Percent change in repolarization at 10 Purkinje fibers.; value ranges from 3-7; format: functional, Canis lupus familiaris, Purkinje fiber
Outline: (§4)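 Canine Purkinje fibers were held in oxygenated (95% O2–5% CO2) physiological saline, pH 7.35–7.40, at 36 ± 0.5 °C and paced at 1.0 Hz with 2-ms pulses at twice diastolic threshold. Intracellular microelectrodes (3 M KCl) recorded Vmax and APD95 simultaneously. After up to 1 h of stabilization, compounds were tested from 10^-8 to 10^-3 M with 30 min per concentration. One compound per fiber, with vehicle controls. For N ≥ 3, values are the mean with the range.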

Canis familiaris [11] = species: Canis familiaris; assay: Percent change from control in the rate of rise of phase 0 of the action potential at 10 uM concentration on Canine Purkinje fibers.; set-up: species or system Canis lupus familiaris, Purkinje fiber; conditions: dog, in vitro
Canis familiaris [12] = species: Canis familiaris; assay: Maximum percent change in conduction time (CT) at 100 uM concentration tested on Canine ventricular muscle fibre; value ranges from 6-27; format: functional, Canis lupus familiaris, Muscle tissue; outline: as §3
Canis familiaris [13] = species: Canis familiaris; assay: The maximum percent change in action potential (Vmax ) at concentration observed (100 uM was tested on Canine Purkinje fibers.; set-up: species or system Canis lupus familiaris, Purkinje fiber; conditions: dog; outline: as §4
Canis familiaris [14] = species: Canis familiaris; assay: Percent change in repolarization at 10 Purkinje fibers.; value ranges from -6 -2; format: functional, Canis lupus familiaris, Purkinje fiber; outline: as §4
Canis familiaris [15] = species: Canis familiaris; assay: Maximum percent change in repolarization at 100 uM concentration on Canine Purkinje fibers.; format: functional, Canis lupus familiaris, Purkinje fiber; outline: as §2
Canis familiaris [16] = species: Canis familiaris; assay: Percent change from control in the functional refractory period (FRP) at 10 uM conc. on Canine ventricular muscle fibre.; value ranges from -1 - 16; set-up: species or system Canis lupus familiaris, Muscle tissue; outline: as §3
Canis familiaris [17] = species: Canis familiaris; assay: Maximum percent change in functional refractory period (FRP) at 100 uM on Canine ventricular muscle fibre.; value ranges from -3 - 26; set-up: species or system Canis lupus familiaris, Muscle tissue; outline: as §3
Canis familiaris [18] = species: Canis familiaris; assay: Maximum Percent change from control in the rate of rise of phase 0 of the action potential at 1 uM concentration on Canine Purkinje fibers.; set-up: species or system Canis lupus familiaris, Purkinje fiber; outline: as §2
Canis familiaris [19] = species: Canis familiaris; assay: Percent change from control in the rate of rise of phase 0 of the action potential at 10 uM concentration on Canine Purkinje fibers.; value ranges from -18 - -4; format: organism-based, Canis lupus familiaris, Purkinje fiber; conditions: dog, in vitro
Canis familiaris [20] = species: Canis familiaris; assay: Maximum percent change in conduction time (CT) at 0.1 uM concentration tested on Canine ventricular muscle fibre; format: functional, Canis lupus familiaris, Muscle tissue; outline: as §3
Canis familiaris [21] = species: Canis familiaris; assay: Maximum percent change in functional refractory period (FRP) at 10 uM on Canine ventricular muscle fibre.; set-up: species or system Canis lupus familiaris, Muscle tissue; outline: as §3
Canis familiaris [22] = species: Canis familiaris; assay: Maximum Percent change from control in the rate of rise of phase 0 of the action potential at 0.1 uM concentration on Canine Purkinje fibers.; set-up: species or system Canis lupus familiaris, Purkinje fiber; outline: as §2
Canis familiaris [23] = species: Canis familiaris; assay: Maximum percent change in conduction time (CT) at 1 uM concentration tested on Canine ventricular muscle fibre; format: functional, Canis lupus familiaris, Muscle tissue; outline: as §3
Cavia porcellus [24] = species: Cavia porcellus; assay: Concentration of compound ( ) which gives a 20% decrease in contractile force was tested on papillary muscle of guinea pig, activity was expressed as EC-20.; NR is not reached.; format: functional; conditions: Muscle tissue; outline: as §1
Canis familiaris [25] = species: Canis familiaris; assay: Maximum Percent change from control in the rate of rise of phase 0 of the action potential at 10 uM concentration on Canine Purkinje fibers.; format: functional, Canis lupus familiaris, Purkinje fiber; conditions: dog, in vitro; outline: as §2
Canis familiaris [26] = species: Canis familiaris; assay: Percent change from control in the functional refractory period (FRP) at 10 uM concentration on Canine ventricular muscle fibre.; set-up: species or system Canis lupus familiaris, Muscle tissue; outline: as §3
Canis familiaris [27] = species: Canis familiaris; assay: Percent change from control in the rate of rise of phase 0 of the action potential at 10 uM concentration on Canine Purkinje fibers.; value ranges from -17.0-2.0; set-up: species or system Canis lupus familiaris, Purkinje fiber; conditions: dog, in vitro
Canis familiaris [28] = species: Canis familiaris; assay: Percent change in repolarization at 10 Purkinje fibers.; value ranges from -1-49; format: functional, Canis lupus familiaris, Purkinje fiber; outline: as §4

CCN(CC)CCCNC(=O)c1c(O)cc(C)nc1C
EC20 (Cavia porcellus [1]): Not reached | APD95 (Canis familiaris [2]): 5% | CT (Canis familiaris [3]): Minimal | FRP (Canis familiaris [4]): 13% | CT (Canis familiaris [5]): -7% | APD95 (Canis familiaris [6]): 15% | Vmax (Canis familiaris [7]): -1% | Vmax (Canis familiaris [8]): 7% | APD95 (Canis familiaris [9]): 4% | APD95 (Canis familiaris [10]): 5% | Vmax (Canis familiaris [11]): 4.6%

CCN(CC)CCNC(=O)c1cccc2[nH]ccc12
CT (Canis familiaris [12]): 14.7% | CT (Canis familiaris [3]): Minimal | Vmax (Canis familiaris [13]): -19% | APD95 (Canis familiaris [14]): -3% | APD95 (Canis familiaris [15]): -25% | FRP (Canis familiaris [16]): 6.3% | FRP (Canis familiaris [17]): 10.7% | APD95 (Canis familiaris [6]): -20% | Vmax (Canis familiaris [7]): -22% and -26% | Vmax (Canis familiaris [18]): -14% | APD95 (Canis familiaris [9]): -6% | Vmax (Canis familiaris [19]): -10.5%

CCN(CC)CCNC(=O)c1[nH]c(C)c(C)c1C
CT (Canis familiaris [3]): Minimal | CT (Canis familiaris [20]): 7% | FRP (Canis familiaris [21]): 24% | Vmax (Canis familiaris [22]): -3% | CT (Canis familiaris [23]): -5% | APD95 (Canis familiaris [15]): -9% | EC20 (Cavia porcellus [24]): Not reached | Vmax (Canis familiaris [25]): -17% | APD95 (Canis familiaris [6]): 12% | FRP (Canis familiaris [26]): 24% | Vmax (Canis familiaris [8]): -42% | Vmax (Canis familiaris [27]): -6.3% | APD95 (Canis familiaris [28]): 19.7%
